OX1R antag-1: OX1R (HCRTR1) antagonists, primary screen, fluorescence, CHO/OX1R cells, Fluo-8 calcium, orexin A; Orexin/Hypocretin receptor type 1 (Homo sapiens), O43613; Fluo-8 calcium fluorescence; inhibition, % at 5 µM; 330,000 compounds, 0.43% hits; AID 434989, 2010;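 active means inhibition above its plate's threshold, mean inhibition of all tested compounds on the plate plus 3 SD, cut at about 37% in these data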;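 further: 0% = orexin A challenge wells and 100% = SB-334867-A antagonist wells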
Target sequence (O43613 whole entry, looked up): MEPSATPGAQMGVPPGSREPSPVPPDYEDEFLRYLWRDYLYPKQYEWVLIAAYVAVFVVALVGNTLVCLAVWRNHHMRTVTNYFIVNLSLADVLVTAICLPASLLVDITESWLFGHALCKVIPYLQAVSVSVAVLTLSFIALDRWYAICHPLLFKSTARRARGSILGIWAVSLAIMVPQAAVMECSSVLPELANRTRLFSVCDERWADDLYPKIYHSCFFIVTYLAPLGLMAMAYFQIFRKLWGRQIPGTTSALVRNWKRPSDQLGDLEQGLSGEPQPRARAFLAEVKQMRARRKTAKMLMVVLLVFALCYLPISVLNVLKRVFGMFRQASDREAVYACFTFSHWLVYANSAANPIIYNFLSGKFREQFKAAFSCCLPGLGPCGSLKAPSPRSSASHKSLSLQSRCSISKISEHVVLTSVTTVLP
OX1R antag-2: antagonists of human orexin 1 receptor (OX1R) | OX1R-expressing cells, FRET antagonist read-out | inhibition, % at 6.6 µM | 330,000 compounds, 1.8% hits; in the data active means inhibition mostly above about 38%, no sharp cut-off; inactive means mostly below about 40%;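 further: 0% = agonist challenge alone and 100% = reference antagonist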
GalR3 antag: GalR3 antagonists in HEK293 cells, primary screen, cell-based, fluorescence readout | Galanin receptor type 3 (Homo sapiens), O60755 | 360,000 compounds, 0.44% hits | inhibition, % at 3 µM | AID 651719, 2012 | HEK293 GalR3-CNG cAMP membrane potential fluorescence; galR3 body fused to GalR1 C-terminus;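 active means inhibition above the screen-wide average plus 3 SD, cut at about 13% in these data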;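 further: forskolin and galanin both at EC90 stimulate the cells; cAMP rise reported by CNG channel membrane potential dye signal; 0% = forskolin plus galanin with DMSO and 100% = forskolin alone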
TAAR1 ag: human TAAR1 agonists, primary screen, Fluo-8 calcium fluorescence, CHO RD-HGA16 cells | vehicle wells 0%, saturating PEA agonist 100% | activation, % at 3 µM | 360,000 compounds, 0.99% hits | Trace amine-associated receptor 1 (Homo sapiens), Q96RJ0;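 active means activation above the mean activation of all test compounds in the run plus 3 SD, cut at about 38% in these data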
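Test system: RD-HGA16 (CHO) cells co-expressing Gα16 and hTAAR1 / Benchmarks: DMSO vehicle as 0%, PEA at EC100 as 100% / Repeats: no replicates (n 1) / Measure: % activation from peak over basal fluorescence ratio, DMSO-to-PEA scaled / Timing: 17-24 h plating, Fluo-8 75 min 37 °C, 30 min RT / Technique: kinetic Fluo-8 calcium fluorescence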
CHO parental Ca: ATP-evoked calcium signal inhibitors, parental CHO, primary screen, counter-screen for OX1R antagonist project, cell-based, fluorescence, Fluo-8 calcium dye; parental CHO-K1, ATP-induced calcium, Fluo-8 fluorescence; inhibition, % at 5.6 µM; 330,000 compounds, 0.63% hits;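 active means inhibition above that plate's mean sample inhibition plus 3 SD, cut at about 26% in these data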;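 further: 0% = ATP-challenged DMSO wells and 100% = DMSO wells without ATP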
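Assay system: untransfected parental CHO cell line. Also added: ATP agonist challenge. Dosing: one dose, 5.6 µM nominal. Measured by: Fluo-8 fluorescence. Read-out: % inhibition. Benchmarks: ATP wells versus no-ATP DMSO wells. Repeats: no replicates.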
TAAR1 antag: human TAAR1 antagonists, primary screen, Fluo-8 calcium fluorescence, CHO RD-HGA16 cells. Trace amine-associated receptor 1 (Homo sapiens), Q96RJ0. antagonist. inhibition, % at 3 µM. 360,000 compounds, 1.5% hits. AID 624466, 2012;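 active means inhibition above a per-plate cutoff, the mean inhibition of test compounds on that plate plus 3 SD, cut at about 49% in these data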;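 further: 0% = DMSO plus EC80 beta-PEA response and 100% = DMSO alone without agonist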
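Test system: hTAAR1-expressing CHO RD-HGA16 cells, Gα16-coupled; Probe or stimulus: EC80 β-phenethylamine stimulus; Compound dosing: single nominal final test compound concentration of 3 µM; Timing: 140 s kinetic read after compound, 140 s after agonist; Signal: Fluo-8 calcium-sensitive fluorescence; Measure: % inhibition of agonist calcium response; Controls: DMSO and EC80 PEA controls.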
Starred values were filed as active, the others as inactive; x = no result shown. An excerpt weighted towards active compounds, which were near 4.3% of everything screened.

SMILES	OX1R antag-1	OX1R antag-2	GalR3 antag	TAAR1 ag	CHO parental Ca	TAAR1 antag
COC(=O)[C@]12C[C@H](CC(=O)N3CCN(C(=O)c4ccco4)CC3)C(=O)N(Cc3ccccc3)C1=C[C@H](C(C)C)O[C@@H]2C1CC1	x	x	-6.0	0.5	x	-16.6
O=C1Nc2ccccc2O/C1=C\c1ccccc1Br	4.2	44.8*	-11.0	-1.7	-16.3	-12.6
Cc1ccccc1NC(=O)COc1coc(CN2CCN(c3ccccc3)CC2)cc1=O	-13.3	3.1	-4.7	0.3	-0.8	-2.5
C[C@@H](O)CC#Cc1ccc2oc(=O)c(-n3cc(-c4ccsc4)nn3)cc2c1	1.2	3.4	-1.2	7.0	-20.9	14.4
CC(=O)Oc1ccc2c(c1)Oc1cc(OC(C)=O)ccc1C21OC(=O)c2ccccc21	106.1*	59.9*	x	x	101.4*	x
CCN(CC)S(=O)(=O)c1cccc(NC(=O)Nc2cccc(C(F)(F)F)c2)c1	20.1	39.1*	-6.1	15.5	58.7*	21.5
Cc1nc2ccc(NC(=O)c3ccccc3)cc2s1	-28.7	15.8	6.7	4.2	-8.4	1.5
COc1cc2c(cc1OC)CN(C(=O)c1ccc([N+](=O)[O-])o1)CC2	-22.7	45.6*	-7.0	0.6	-19.5	-13.5
N#Cc1c(-c2ccc(Cl)cc2)cc(-c2ccccc2)nc1SCC(=O)O	-19.7	28.4	-10.2	-1.5	-8.3	31.8
O=C(N/N=C/c1cccc2ccccc12)C(=O)N1CCCC1	-16.5	4.9	-10.6	-2.2	-9.3	-19.2
CCNC(=S)Nc1cccc(S(=O)(=O)Nc2ccccc2OC)c1	9.4	17.4	0.6	3.6	14.4	-24.0
O=c1/c(=C\c2cc([N+](=O)[O-])cc([N+](=O)[O-])c2O)sc2nc3ccccc3n12	5.7	72.2*	x	x	-0.1	x
CCOC(=O)c1ccc(Nc2nc(C)cc(C)n2)cc1	x	x	-10.1	1.0	x	-2.7
Cc1ccc(-c2cc(C(=O)N3CCN(c4ccc(F)cc4)CC3)c3ccccc3n2)o1	-22.6	25.4	-1.1	19.3	-13.7	45.6
COc1ccc(NC(=S)NC(=O)Cc2ccccc2)cc1	-19.7	-7.5	-8.1	14.3	-11.9	-7.0
Cc1cccc(Nc2nc(C)cc(C)n2)c1	x	x	-4.9	-0.5	x	-28.5
O=C(N/N=C/c1ccc(-c2ccc(Br)cc2)o1)c1ccc2c(c1)OCO2	-14.7	35.8*	-6.9	2.7	-1.7	18.0
CC(C)CNS(=O)(=O)c1ccc(CCC(=O)Nc2cc(Cl)ccc2Oc2ccccc2)cc1	21.6	42.9	0.0	6.7	20.9	63.3*
COc1ccc(CN(C)C(=O)c2cc(-c3ccccc3)nc3ccc(C)cc23)c(OC)c1OC	10.4	62.6*	-1.9	3.6	-15.2	62.6*
O=C1/C(=C/c2cccs2)Cc2ccccc21	-14.7	15.7	-3.2	-2.1	-18.4	-8.5
COc1cc(CNc2ccc3[nH]c(=O)[nH]c3c2)ccc1OCC(=O)NC(C)(C)C	-14.7	27.9	-2.4	5.0	98.8*	-1.9
CCN1/C(=C/c2ccc3ccccc3[n+]2CC)C=Cc2ccccc21	26.8	100.5*	53.0*	3.5	71.4*	12.0
CCOC(=O)COc1ccccc1/C=N\NC(=O)c1cc2c(ccc3ccccc32)o1	x	x	-6.7	4.2	x	48.9*
